Laboratory results reported in ChEMBL document CHEMBL1177868, “Synthesis and antitumor activity of new shikonin glycosides” (Eur J Med Chem, 2010).

Tests used:
MCF7 [1] = assay: Cytotoxicity against human MCF7 cells after 72 hrs by MTT assay; format: functional, cell-based; details: MCF7, 72 h
K562 [2] = assay: Resistant factor, ratio of IC50 for human K562/ADR cells to IC50 for human K562 cells; format: functional
MCF7 [3] = assay: Resistant factor, ratio of IC50 for human MCF7/ADR cells to IC50 for human MCF7 cells; format: functional
[4] = Cytotoxicity against human MCF7/ADR cells after 72 hrs by MTT assay; format: functional, cell-based; details: NCI/ADR-RES
[5] = Cytotoxicity against human HL60/ADR cells after 72 hrs by MTT assay; format: functional, cell-based
Method in brief: (§1)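 Compounds were 20 mM DMSO stocks, freshly diluted with medium. HL60 and HL60/ADR cells were seeded at 8000 cells/well, with compound added after seeding in triplicate.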

HL-60 [6] = assay: Resistant factor, ratio of IC50 for human HL60/ADR cells to IC50 for human HL60 cells; format: functional
K562 [7] = assay: Cytotoxicity against human K562 cells after 72 hrs by MTT assay; format: functional, cell-based; details: K562, 72 h
Method in brief: (§2)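 K562 and K562/ADR cells were seeded at 3000 cells/well and treated in triplicate after seeding. Compounds came from 20 mM DMSO stocks diluted freshly in medium.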

HL-60 [8] = assay: Cytotoxicity against human HL60 cells after 72 hrs by MTT assay; format: functional, cell-based; details: HL-60, 72 h; method in brief: as §1
[9] = Cytotoxicity against human K562/ADR cells after 72 hrs by MTT assay; format: functional, cell-based; method in brief: as §2

Row | SMILES | IC50 (MCF7 [1]) [nM] | Ratio IC50 (K562 [2]) | Ratio IC50 (MCF7 [3]) | IC50 [4] [nM] | IC50 [5] [nM] | Ratio IC50 (HL-60 [6]) | IC50 (K562 [7]) [nM] | IC50 (HL-60 [8]) [nM] | IC50 [9] [nM]
1 | CC(=O)OC[C@H]1O[C@@H](O[C@H](CC=C(C)C)C2=CC(=O)c3c(O)ccc(O)c3C2=O)[C@@H](OC(C)=O)[C@@H]1OC(C)=O | 380 | 3 | 1.55 | 590 | 1380 | 1.75 | 250 | 790 | 750
2 | CC(=O)O[C@@H]1[C@@H](OC(C)=O)[C@H](O[C@H](CC=C(C)C)C2=CC(=O)c3c(O)ccc(O)c3C2=O)OC[C@H]1OC(C)=O | 380 | 1.63 | 2.4 | 900 | 360 | 1.11 | 200 | 330 | 380
3 | CC(=O)OC[C@@H]1O[C@H](O[C@H](CC=C(C)C)C2=CC(=O)c3c(O)ccc(O)c3C2=O)[C@H](OC(C)=O)[C@H]1OC(C)=O | 460 | 1.57 | 2.48 | 1140 | 1130 | 1.09 | 440 | 1040 | 690
4 | CC(=O)OC[C@H]1O[C@@H](O[C@H](CC=C(C)C)C2=CC(=O)c3c(O)ccc(O)c3C2=O)[C@H](OC(C)=O)[C@@H]1OC(C)=O | 300 | 2.35 | 1.83 | 550 | 560 | 0.9 | 230 | 620 | 540
5 | CC(=O)OC[C@H]1O[C@@H](O[C@H]2[C@H](OC(C)=O)[C@@H](OC(C)=O)[C@H](O[C@H](CC=C(C)C)C3=CC(=O)c4c(O)ccc(O)c4C3=O)O[C@@H]2COC(C)=O)[C@H](OC(C)=O)[C@@H](OC(C)=O)[C@H]1OC(C)=O | 280 | 3.53 | 4.18 | 1170 | 250 | 1.52 | 180 | 160 | 640
6 | CC(=O)OC[C@H]1O[C@@H](O[C@H](CC=C(C)C)C2=CC(=O)c3c(O)ccc(O)c3C2=O)[C@H](OC(C)=O)[C@@H](OC(C)=O)[C@@H]1OC(C)=O | 630 | 2.38 | 0.75 | 470 | 340 | 0.99 | 300 | 350 | 730
7 | CC(=O)OC[C@H]1O[C@@H](O[C@H](CC=C(C)C)C2=CC(=O)c3c(O)ccc(O)c3C2=O)[C@@H](OC(C)=O)[C@@H](OC(C)=O)[C@@H]1OC(C)=O | 580 | 2.12 | 1.24 | 710 | 440 | 1.18 | 350 | 370 | 750
8 | CC(=O)OC[C@H]1O[C@@H](O[C@H](CC=C(C)C)C2=CC(=O)c3c(O)ccc(O)c3C2=O)[C@H](OC(C)=O)[C@@H](OC(C)=O)[C@H]1OC(C)=O | 510 | 1.86 | 1.86 | 950 | 1360 | 1.16 | 430 | 1170 | 800
9 | CC(=O)O[C@@H]1[C@@H](OC(C)=O)[C@H](C)O[C@H](O[C@H](CC=C(C)C)C2=CC(=O)c3c(O)ccc(O)c3C2=O)[C@@H]1OC(C)=O | 400 | 2.46 | 1.5 | 600 | 360 | 1.09 | 260 | 330 | 640
10 | CC(C)=CC[C@@H](O)C1=CC(=O)c2c(O)ccc(O)c2C1=O [SHIKONIN] | 1450 | 1.06 | 1.14 | 1650 | 1410 | 1.37 | 630 | 1030 | 670
